Screening results (PubChem BioAssay)
CHT allo act = allosterically activates the human high affinity choline transporter; B-score at 10 µM; CHT-expressing cells, membrane potential dye, choline EC20; stronger effect = higher value; LV-AA mutant CHT in HEK293 cells; AID 488977; actives 0.49% (n = 310,000); Q9GZV3;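 active means initial fluorescence not abnormally high and integrated response B-score, plate-corrected, over 3 SD above library mean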
Target sequence (Q9GZV3 whole entry, looked up): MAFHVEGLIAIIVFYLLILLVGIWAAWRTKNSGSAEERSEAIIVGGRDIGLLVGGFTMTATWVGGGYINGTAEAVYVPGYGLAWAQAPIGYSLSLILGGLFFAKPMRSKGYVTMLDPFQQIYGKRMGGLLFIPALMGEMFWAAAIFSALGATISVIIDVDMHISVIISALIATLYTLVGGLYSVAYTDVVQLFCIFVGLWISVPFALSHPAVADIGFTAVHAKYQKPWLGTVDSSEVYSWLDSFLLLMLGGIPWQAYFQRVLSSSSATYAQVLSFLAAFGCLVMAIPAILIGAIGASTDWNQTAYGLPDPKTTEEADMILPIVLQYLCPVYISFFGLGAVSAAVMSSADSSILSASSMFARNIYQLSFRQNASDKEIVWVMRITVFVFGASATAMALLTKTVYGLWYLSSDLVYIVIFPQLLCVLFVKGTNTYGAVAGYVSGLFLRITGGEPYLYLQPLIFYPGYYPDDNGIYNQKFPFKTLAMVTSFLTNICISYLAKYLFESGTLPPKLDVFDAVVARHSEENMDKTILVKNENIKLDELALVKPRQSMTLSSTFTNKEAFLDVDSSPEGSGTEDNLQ
ANO1 block = mouse TMEM16A channel inhibition, primary screen; actives 1.2% (n = 310,000); Q8BHY3; normalized B-score (activity score, 25-100; higher = stronger inhibition) at 10 µM; HEK293 TMEM16A/YFP iodide influx fluorescence, ionomycin;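 active means ratio plate-corrected score three or more library SD toward inhibition, starting fluorescence score within five deviations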;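 further: score derived from kinetic fluorescence span divided by baseline fluorescence per well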
CHT block = inhibits the human high affinity choline transporter. Q9GZV3. CHT-expressing cells, membrane potential dye, choline response; stronger effect = lower value. B-score at 10 µM. actives 0.86% (n = 310,000). AID 488975;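 active means B-score over 3 SD under the library average, and starting fluorescence ratio not unusually high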;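 further: choline stimulus applied at its EC90 after an EC20 pre-addition; B-score computed on integrated fluorescence ratio after choline addition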
IMP-1 inh = inhibitors of Pseudomonas aeruginosa IMP-1 metallo-beta-lactamase; purified IMP-1, nitrocefin hydrolysis, epi-absorbance fluorescence; inhibition, % at 5.6 µM; actives 0.45% (n = 290,000); AID 1556;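 active means inhibition above the mean plus 3 SD of all compounds in the same screening run, cut at about 4.5% in these data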;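 further: 0% = IMP-1 with DMSO and 100% = DMSO wells lacking enzyme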
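system = purified recombinant IMP-1 beta-lactamase | amount = 0.2 nM IMP-1, as dispensed | medium = HEPES buffer pH 7.1 with ZnSO4 and Brij 35 | times = 25 °C, 15 min preincubation, 25 min reaction | detection = plate fluorescence quenching by hydrolysis product, ex 480/em 530 nm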
TMEM16A act = mouse TMEM16A channel activation, primary screen. actives 0.3% (n = 340,000). HEK293 TMEM16A/YFP-H148Q/I152L, iodide quench fluorescence; stronger effect = lower value. B-score at 10 µM;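 active means fluorescence-ratio B-score plate-corrected deviation score at least 3 library SD below zero, with starting fluorescence score within 5 deviations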;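 further: channel opened by trigger with iodide after compound preincubation; score built on the fluorescence ratio of max minus min over baseline; more negative score means more quench and so TMEM16A activation or potentiation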
VIM-2 inh = inhibitors of Pseudomonas aeruginosa VIM-2 metallo-beta-lactamase | actives 0.89% (n = 290,000) | AID 1527 | purified VIM-2, nitrocefin hydrolysis, epi-absorbance fluorescence | inhibition, % at 5.6 µM;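 active means inhibition above the mean of all tested compounds plus 3 SD, cutoff set per screening run, cut at about 7.5% in these data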;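 further: red hydrolysis product quenches plate fluorescence so inhibitors raise well fluorescence; 0% = enzyme with DMSO and 100% = DMSO without enzyme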
TMEM16A reconf = reconfirmed blocker of mouse TMEM16A calcium-activated chloride channel; shares compounds with ANO1 block; HEK293 TMEM16A/YFP-H148Q, iodide quench fluorescence; ionomycin added to raise cell calcium; inhibition, % at 10 µM; actives 39% (n = 2,300);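 active means mean duplicate percent inhibition, scaled so buffer wells are 0 and the reference blocker 100, over three buffer SD above buffer mean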
TMEM16A Ca cntr = alters calcium mobilization in TMEM16A HEK293 cells, counter-screen; TMEM16A/YFP HEK293, Fluo4 calcium mobilization; AID 652231; shares compounds with ANO1 block; actives 2% (n = 2,300); calcium response (% of ionomycin), % at 10 µM;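 active means duplicate-averaged calcium signal over 20% of the ionomycin maximum, relative to buffer baseline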;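 further: each well's signal is peak minus trough fluorescence divided by its pre-addition baseline; 0% = buffer wells and 100% = ionomycin wells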
YFP-HEK293 quench = acts in parental YFP-HEK293 cells lacking TMEM16A, counter-screen; shares compounds with ANO1 block; iodide YFP quench, ionomycin; YFP ratio F(max-min)/F0 at 10 µM; 2,300 tested, under 10 active; AID 652233;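 active means yellow fluorescent protein signal ratio exceeding the buffer control mean by over 5 SD of those controls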;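 further: ratio is mean of duplicate wells from kinetic YFP trace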
ClC-1 rat inh = rat ClC-1 inhibition, TMEM16A specificity screen | CHO ClC-1-YFP, iodide influx fluorescence quench; iodide control reads 0, buffer control 100 | shares compounds with ANO1 block | AID 652236 | 2,300 tested, under 10 active | ratio percent, % at 10 µM;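 active means duplicate-mean ratio percent above the mean of iodide-only control wells, which defines zero, plus 5 of their SD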;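 further: higher percent means stronger block of ClC-1 iodide influx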
Active calls of the source: *. This is a sample that favours compounds with a hit; in the whole collection about 3.4% have one here.

Screening CCOC(=O)C1CCN(c2c(NCCN3CCCCC3C)c(=O)c2=O)CC1 (configuration not stated) returned CHT allo act inactive, ANO1 block 100*, CHT block inactive, IMP-1 inh -2, TMEM16A act inactive, VIM-2 inh 2, TMEM16A reconf inactive, TMEM16A Ca cntr inactive, YFP-HEK293 quench -1.3 and ClC-1 rat inh -10.
CN1CCC(N(C)CC(C)(C)NS(=O)(=O)c2ccccc2)CC1 was read as CHT allo act inactive, ANO1 block inactive, CHT block inactive, IMP-1 inh -2, TMEM16A act inactive and VIM-2 inh -1.
For COc1ccc(N(CC(=O)NCCSCc2ccc(C)cc2)S(=O)(=O)c2ccccc2)cc1 the results were CHT allo act inactive, ANO1 block 25*, CHT block inactive, IMP-1 inh -2, TMEM16A act inactive, VIM-2 inh -1, TMEM16A reconf inactive, TMEM16A Ca cntr inactive, YFP-HEK293 quench -1.2 and ClC-1 rat inh 0.
Screening COc1ccccc1NS(=O)(=O)c1c(C)[nH]c(C)c1C(=O)N1CCCC1 returned CHT allo act inactive, ANO1 block inactive, CHT block inactive, IMP-1 inh -4, TMEM16A act inactive and VIM-2 inh -3.
For Nn1c(-c2cccs2)nc2sc3c(c2c1=O)CCCC3 the results were CHT allo act inactive, ANO1 block 25*, CHT block inactive, IMP-1 inh 0, TMEM16A act inactive, VIM-2 inh -1, TMEM16A reconf 30%*, TMEM16A Ca cntr inactive, YFP-HEK293 quench -0.99 and ClC-1 rat inh -18.
Screening Cc1ccc2nc(C)cc(Cl)c2c1 returned CHT allo act inactive, ANO1 block inactive, CHT block inactive, IMP-1 inh -3, TMEM16A act inactive and VIM-2 inh -4.
COc1ccccc1OCC(=O)NCC1CCCCC1 was read as CHT allo act inactive, ANO1 block 100*, CHT block inactive, IMP-1 inh -1, TMEM16A act inactive, VIM-2 inh -7, TMEM16A reconf inactive, TMEM16A Ca cntr inactive, YFP-HEK293 quench -1.1 and ClC-1 rat inh -19.
For O=C(NCCc1ccccn1)c1ccc(OC2CCN(CCc3ccccc3)CC2)cc1 the results were CHT allo act inactive, ANO1 block inactive, CHT block inactive, IMP-1 inh 4, TMEM16A act inactive and VIM-2 inh -3.
For COc1ccccc1N1CCN(Cc2ccco2)CC1 the results were CHT allo act inactive, ANO1 block 25*, CHT block inactive, IMP-1 inh -2, TMEM16A act inactive, VIM-2 inh -4, TMEM16A reconf inactive, TMEM16A Ca cntr inactive, YFP-HEK293 quench -1 and ClC-1 rat inh -4.
`O=C(Nc1c(C(=O)N2CCN(c3ccccn3)CC2)oc2ccccc12)c1cccc([N+](=O)[O-])c1` gave CHT allo act inactive, ANO1 block inactive, CHT block inactive, IMP-1 inh -3, TMEM16A act inactive and VIM-2 inh -1.
CCCCOc1ccc2c(C)cc(=O)oc2c1OCCCC was read as CHT allo act inactive, ANO1 block 100*, CHT block inactive, IMP-1 inh -2, TMEM16A act inactive, VIM-2 inh -2, TMEM16A reconf inactive, TMEM16A Ca cntr inactive, YFP-HEK293 quench -1.3 and ClC-1 rat inh -10.
Cc1cccc(C(=O)N[C@H](C(=O)Nc2nnc(C3CC3)s2)C(C)C)c1 was read as CHT allo act inactive, ANO1 block inactive, CHT block inactive, IMP-1 inh -2, TMEM16A act inactive and VIM-2 inh -1.
CC(=O)N1CCN=C1SCc1cccc(F)c1 was read as CHT allo act inactive, ANO1 block inactive, CHT block inactive, IMP-1 inh -1, TMEM16A act inactive and VIM-2 inh 1.
For Cc1cccc(OCCCSc2nc3ccccc3[nH]2)c1 the results were CHT allo act inactive, ANO1 block 100*, CHT block inactive, IMP-1 inh -3, TMEM16A act inactive, VIM-2 inh -1, TMEM16A reconf 17%*, TMEM16A Ca cntr inactive, YFP-HEK293 quench -1.1 and ClC-1 rat inh -8.
For N#Cc1cccc(S(=O)(=O)NCC(=O)OCC(=O)NCc2ccccc2)c1 the results were TMEM16A act inactive.
Screening Cc1noc2ncnc(Sc3ccc(Br)cc3)c12 returned CHT allo act inactive, ANO1 block inactive, CHT block inactive, IMP-1 inh -2, TMEM16A act inactive and VIM-2 inh 0.
`O=C(CN1CCN(S(=O)(=O)N2CCOCC2)CC1)Nc1cc(Cl)ccc1Cl` gave CHT allo act inactive, ANO1 block inactive, CHT block inactive, IMP-1 inh 1, TMEM16A act inactive and VIM-2 inh 2.
For COc1ccccc1NC(=O)c1cc2cc(Br)ccc2cc1O the results were CHT allo act inactive, ANO1 block 100*, CHT block inactive, IMP-1 inh -2, TMEM16A act inactive, VIM-2 inh -2, TMEM16A reconf 76%*, TMEM16A Ca cntr inactive, YFP-HEK293 quench -0.89 and ClC-1 rat inh -15.
`Oc1ccc(C[C@H]2CNCCN2CC2CCCCC2)cc1` gave CHT allo act inactive, ANO1 block inactive, CHT block inactive and TMEM16A act inactive.
For COc1ccccc1OCC(=O)NNc1c2ccccc2nc2ccccc12 the results were CHT allo act inactive, ANO1 block 25*, CHT block inactive, IMP-1 inh -2, TMEM16A act inactive, VIM-2 inh -1, TMEM16A reconf 17%*, TMEM16A Ca cntr inactive, YFP-HEK293 quench -1 and ClC-1 rat inh -4.
For CN(c1ccccc1)S(=O)(=O)c1ccc(C(=O)Nc2nnc(-c3ccc(F)cc3)o2)cc1 the results were CHT allo act inactive, ANO1 block 100*, CHT block inactive, IMP-1 inh -1, VIM-2 inh -3, TMEM16A reconf 18%*, TMEM16A Ca cntr inactive, YFP-HEK293 quench -1 and ClC-1 rat inh -8.
